According to ChEMBL document CHEMBL1125747, “Design, synthesis, and physicochemical properties of a novel, conformationally restricted 2,3-dihydro-1,3,4-thiadiazole-containing angiotensin converting enzyme inhibitor which is preferentially eliminated by the biliary route in rats” (J Med Chem, 1991):

Tests used:
[1] = The acid dissociation constant, pKa was determined. a'' represents value of C-terminus carboxylic acid.; format: physicochemical
In short: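 Ionization constants measured by potentiometric titration at 25 °C on a thermostated automatic titrator, with pKa calculated from pH-volume data. For one ester prodrug, constants were instead obtained by the partition method in Miglyol 812-aqueous buffer systems.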

[2] = Compound was tested for its maximum lipophilicity.; format: physicochemical; conditions: octanol/water
In short: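 Shake-flask distribution coefficients in octanol–aqueous buffer across pH, run in triplicate and reported as the mean. Aqueous phases were HCl below pH 2, McIlvaine citrate-phosphate at pH 2.2–4.8, and Sorensen phosphate above pH 5, all at ionic strength 0.02. Phases were assayed before and after partitioning by UV or reversed-phase HPLC. Maximum lipophilicity was taken from the distribution–pH profile.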

[3] = target: T1, Angiotensin-converting enzyme (Rattus norvegicus) (UniProt P47820); experiment: Relative inhibitory activity against angiotensin I converting enzyme
T1 sequence (whole entry): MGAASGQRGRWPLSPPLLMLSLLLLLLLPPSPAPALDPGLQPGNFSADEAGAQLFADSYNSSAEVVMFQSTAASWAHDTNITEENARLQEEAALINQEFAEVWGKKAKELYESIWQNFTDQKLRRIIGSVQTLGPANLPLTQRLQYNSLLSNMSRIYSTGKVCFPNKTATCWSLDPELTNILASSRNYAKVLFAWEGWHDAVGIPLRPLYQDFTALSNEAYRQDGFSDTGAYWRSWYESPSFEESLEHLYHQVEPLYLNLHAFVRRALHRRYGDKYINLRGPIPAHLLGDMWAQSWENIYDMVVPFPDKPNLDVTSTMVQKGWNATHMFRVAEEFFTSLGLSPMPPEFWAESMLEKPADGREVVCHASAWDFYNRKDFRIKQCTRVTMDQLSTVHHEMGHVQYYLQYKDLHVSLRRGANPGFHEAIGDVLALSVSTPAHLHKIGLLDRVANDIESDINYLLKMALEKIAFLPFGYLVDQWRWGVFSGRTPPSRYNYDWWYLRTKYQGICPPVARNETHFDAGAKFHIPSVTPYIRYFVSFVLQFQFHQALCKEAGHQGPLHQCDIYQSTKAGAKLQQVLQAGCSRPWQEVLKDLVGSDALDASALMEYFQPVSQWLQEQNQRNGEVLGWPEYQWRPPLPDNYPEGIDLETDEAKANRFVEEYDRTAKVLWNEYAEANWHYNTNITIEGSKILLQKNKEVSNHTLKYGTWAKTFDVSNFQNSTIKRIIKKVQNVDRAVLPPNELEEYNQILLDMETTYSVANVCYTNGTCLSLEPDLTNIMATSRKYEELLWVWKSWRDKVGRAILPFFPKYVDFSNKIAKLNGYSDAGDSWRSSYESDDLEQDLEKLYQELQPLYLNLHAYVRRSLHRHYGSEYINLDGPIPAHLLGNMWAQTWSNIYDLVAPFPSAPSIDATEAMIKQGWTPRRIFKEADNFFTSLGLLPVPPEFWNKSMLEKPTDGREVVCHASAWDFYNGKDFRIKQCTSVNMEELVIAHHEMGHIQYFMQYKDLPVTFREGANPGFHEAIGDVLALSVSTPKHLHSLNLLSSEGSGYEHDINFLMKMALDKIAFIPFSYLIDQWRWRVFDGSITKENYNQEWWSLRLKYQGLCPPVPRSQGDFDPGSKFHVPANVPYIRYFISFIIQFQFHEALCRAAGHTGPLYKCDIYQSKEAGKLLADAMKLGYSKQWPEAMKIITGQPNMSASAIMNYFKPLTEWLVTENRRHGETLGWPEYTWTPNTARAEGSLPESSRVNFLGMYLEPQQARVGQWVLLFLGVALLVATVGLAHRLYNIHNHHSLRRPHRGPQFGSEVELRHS

[4] = The acid dissociation constant, pKa was determined. 'a' represents value of C-terminus carboxylic acid.; format: physicochemical
In short: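 Potentiometric titration at 25 °C on a thermostated automatic titrator. pKa values were calculated from pH–volume data. For one ester compound, ionization constants were instead obtained by the partition method in Miglyol 812–aqueous buffer systems.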

[5] = target: T2, Angiotensin-converting enzyme (Rattus norvegicus, UniProt P47820); experiment: Compound was tested for inhibitory activity against angiotensin I converting enzyme
T2 sequence (P47820 whole entry): T1 sequence (whole entry)

[6] = The acid dissociation constant, pKa was determined.'a' represents value of C-terminus carboxylic acid.; format: physicochemical
In short: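 Ionization constants came from potentiometric titration at 25 °C on a thermostated automatic titrator, with pKa calculated from the pH–volume data. For one ester, constants were instead determined by the partition method in Miglyol 812–aqueous buffer systems.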

[7] = Ratio of biliary and urinary excretion of angiotensin converting enzyme inhibitors in male rat after intravenous dosing.; format: functional, Urine

| Compound | Log Dmax [2] | Relative activity [3] | further results |
| --- | --- | --- | --- |
| NCCCC[C@H](N[C@@H](CCc1ccccc1)C(=O)O)C(=O)N1CCC[C@H]1C(=O)O [LISINOPRIL ANHYDROUS] | -2.86 |  | pKa [1]: 11.1 |
| O=C(O)C1SC(C23CC4CC(CC(C4)C2)C3)=NN1C(=O)CCS (stereo not given) |  | 1.3 |  |
| COc1ccc(C2=NN(C(=O)CCS)C(C(=O)O)S2)cc1 (stereo not given) |  | 1.3 |  |
| CCOC(=O)[C@H](CCc1ccccc1)N[C@@H](C)C(=O)N1CCC[C@H]1C(=O)O | -0.06 |  | pKa [4]: 5.49 |
| O=C(O)C1SC(c2ccco2)=NN1C(=O)CCS (stereo not given) |  | 1 |  |
| O=C(O)C1SC(C2CCCCC2)=NN1C(=O)CCS (stereo not given) |  | 6.3 |  |
| C[C@H](N[C@@H](CCc1ccccc1)C(=O)O)C(=O)N1N=C(c2ccccc2)S[C@H]1C(=O)O |  |  | IC50 [5]: 1.5 nM |
| O=C(O)C1SC(c2ccccc2)=NN1C(=O)CCS (stereo not given) |  | 1.3 |  |
| CC1=NN(C(=O)CCS)C(C(=O)O)S1 (stereo not given) |  | 2.5 |  |
| O=C(O)C1SC(c2ccc(C(F)(F)F)cc2)=NN1C(=O)CCS (stereo not given) |  | 1.6 |  |
| CC(C)(C)C1=NN(C(=O)[C@H](CCCCN)N[C@@H](CCc2ccccc2)C(=O)O)[C@H](C(=O)O)S1 |  |  | IC50 [5]: 0.7 nM |
| CCOC(=O)[C@H](CCc1ccccc1)N[C@@H](C)C(=O)N1N=C(C(C)(C)C)S[C@H]1C(=O)O [UTIBAPRIL] | 1.61 |  | pKa [6]: 5.4 |
| CC(C)(C)C1=NN(C(=O)CCS)C(C(=O)O)S1 (stereo not given) |  | 5.6 |  |
| CCOC(=O)[C@H](CCc1ccccc1)N[C@@H](C)C(=O)N1CC2(C[C@H]1C(=O)O)SCCS2 | 0.87 |  | pKa [6]: 5.5 |
| C[C@H](N[C@@H](CCc1ccccc1)C(=O)O)C(=O)N1CCC[C@H]1C(=O)O [ENALAPRILAT ANHYDROUS] | -0.7 |  | pKa [6]: 8.02 |
| CCC[C@H](N[C@@H](C)C(=O)N1N=C(C(C)(C)C)S[C@H]1C(=O)O)C(=O)O |  |  | IC50 [5]: 0.6 nM |
| C[C@H](N[C@@H](CCc1ccccc1)C(=O)O)C(=O)N1N=C(C(C)(C)C)S[C@H]1C(=O)O [UTIBAPRILAT] | 1.19 |  | Ratio [7]: 14.6; pKa [6]: 8; IC50 [5]: 0.51 nM |
